Calls of active or inactive are those of the source. The rule behind the calls is not given here.
Tests used:
[1] = Inhibition of soybean LOX using arachidonic acid as substrate incubated for 5 mins; parameters: species or system Glycine max
In short: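 Soybean lipoxygenase in assay buffer, compounds at 10⁻⁴–10⁻⁸ M from DMSO stocks, triplicate. Reaction started with arachidonic acid and shaken 5 min. Chromogen added, shaken 5 min more, absorbance read at 490 nm. Blanks were buffer + AA. % inhibition computed with chromogen extinction coefficient 9.47 mM⁻¹.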

[2] = target: T1, Prostaglandin G/H synthase 1 (Ovis aries, UniProt P05979); assay: Inhibition of ovine COX-1 using arachidonic acid as substrate preincubated for 10 mins followed by substrate addition and measured after 2 mins by EIA
T1 sequence (P05979 whole entry): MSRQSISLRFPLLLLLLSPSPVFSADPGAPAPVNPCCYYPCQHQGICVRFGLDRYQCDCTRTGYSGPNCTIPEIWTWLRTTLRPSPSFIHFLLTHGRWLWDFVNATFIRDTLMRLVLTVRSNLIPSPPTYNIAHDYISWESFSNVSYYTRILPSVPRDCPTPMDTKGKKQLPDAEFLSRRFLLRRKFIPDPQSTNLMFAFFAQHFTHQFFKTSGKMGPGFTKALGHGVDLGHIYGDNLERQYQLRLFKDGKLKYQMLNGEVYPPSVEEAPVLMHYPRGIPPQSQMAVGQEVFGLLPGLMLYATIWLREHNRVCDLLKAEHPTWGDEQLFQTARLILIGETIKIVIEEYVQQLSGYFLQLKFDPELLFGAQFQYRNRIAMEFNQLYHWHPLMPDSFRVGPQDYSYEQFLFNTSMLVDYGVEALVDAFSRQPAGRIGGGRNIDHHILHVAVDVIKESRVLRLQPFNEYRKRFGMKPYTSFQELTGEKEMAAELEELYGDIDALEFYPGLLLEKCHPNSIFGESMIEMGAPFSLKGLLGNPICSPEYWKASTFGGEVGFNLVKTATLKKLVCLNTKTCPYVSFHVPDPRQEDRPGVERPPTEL
In short: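 COX-1 EIA run at 10⁻⁴–10⁻⁸ M in triplicate. Enzyme with heme in reaction buffer plus inhibitor, incubated 10 min at 37 °C. Boiled (3 min) enzyme served as background. Prostaglandin output quantified to give IC50.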

Mus musculus [3] = assay: Analgesic activity in Swiss albino mouse assessed as inhibition of acetic acid-induced writhing at 5 mg/kg, ip administered 30 mins prior to acetic acid challenge and measured after 30 mins relative to control; format: functional
In short: (§1)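 Mice pretreated i.p. with indomethacin (10 mg/kg) or test compound (5 mg/kg) 30 min before 0.6% v/v acetic acid injection. Control group also received acetic acid. Animals placed in a transparent box and abdominal writhings counted for 30 min. Six animals per group, one-way ANOVA with Tukey's test, mean ± SEM.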

Mus musculus [4] = assay: Antiinflammatory activity in Swiss albino mouse model of carrageenan-induced paw edema assessed as reduction in paw thickness at 5 mg/kg, administered 30 mins prior to carrageenan challenge and measured upto 360 mins relative to control; format: functional; parameters: scale not given: the % may be the effect or the level left; settings: time 390 min, 6.5 h
In short: (§2)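 100 μL freshly prepared 1% carrageenan injected into the subplantar hind paw, with indomethacin (10 mg/kg) or test compound given 30 min before. Dose–response arm used 0.5, 2.5, 5, 10, 20 mg/kg. Six animals per group. Paw thickness (mm) read at 15, 30, 60, 120, 180, 240, 300, 360 min. Result expressed as % decrease versus control.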

[5] = target: Prostaglandin G/H synthase 1 (Homo sapiens) (UniProt P23219); assay: Inhibition of COX1 in human whole blood assessed as reduction in calcium ionophore-stimulated TXB2 production by ELISA; format: tissue-based
Sequence of Prostaglandin G/H synthase 1 (Homo sapiens) (P23219 whole entry): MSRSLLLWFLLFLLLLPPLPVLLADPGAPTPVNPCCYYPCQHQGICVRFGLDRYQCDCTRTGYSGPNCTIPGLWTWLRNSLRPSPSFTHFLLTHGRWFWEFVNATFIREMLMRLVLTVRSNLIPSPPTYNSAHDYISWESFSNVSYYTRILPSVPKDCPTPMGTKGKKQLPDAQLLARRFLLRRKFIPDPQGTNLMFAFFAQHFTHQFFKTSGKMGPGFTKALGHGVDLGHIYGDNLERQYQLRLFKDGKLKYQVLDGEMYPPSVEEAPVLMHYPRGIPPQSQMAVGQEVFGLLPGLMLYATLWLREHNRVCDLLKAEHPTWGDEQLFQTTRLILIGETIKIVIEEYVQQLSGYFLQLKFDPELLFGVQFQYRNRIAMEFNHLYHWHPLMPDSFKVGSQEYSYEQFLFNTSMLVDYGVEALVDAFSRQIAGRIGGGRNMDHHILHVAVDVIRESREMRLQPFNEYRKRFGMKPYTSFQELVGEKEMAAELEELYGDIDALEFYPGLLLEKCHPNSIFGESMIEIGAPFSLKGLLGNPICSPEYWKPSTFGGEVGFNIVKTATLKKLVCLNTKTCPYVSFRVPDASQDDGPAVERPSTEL

Mus musculus [6] = assay: Analgesic activity in Swiss albino mouse assessed as inhibition of acetic acid-induced writhing at 10 mg/kg, ip administered 30 mins prior to acetic acid challenge and measured after 30 mins relative to control; format: functional; parameters: scale not given: the % may be the effect or the level left; settings: time 60 min, 1 h; in short: as §1
Mus musculus [7] = assay: Antiinflammatory activity in Swiss albino mouse model of carrageenan-induced paw edema assessed as reduction in paw thickness at 10 mg/kg, administered 30 mins prior to carrageenan challenge and measured upto 360 mins; format: functional; parameters: scale not given: the % may be the effect or the level left; settings: time 390 min, 6.5 h; in short: as §2

O=C1NC(=O)C(=Cc2cn(C[C@H](O)COc3cc(O)c4c(=O)cc(-c5ccccc5)oc4c3)c3ccccc23)C(=O)N1
IC50 [1]: 0.0015 µM | IC50 [2]: 0.34 µM

COc1cc(-c2cc(C(=O)CCCOc3ccc4ccc(=O)oc4c3)nn2-c2ccccc2)cc(OC)c1OC
IC50 [1]: 0.87 µM | IC50 [2]: 53.1 µM

CCOC(=O)[C@H](OCc1cnnn1[C@@H](Cc1ccccc1)C(=O)OC)[C@@H](OCc1cnnn1[C@@H](Cc1ccccc1)C(=O)OC)C(=O)OCC
IC50 [1]: 0.09 µM | IC50 [2]: 90 µM

CCOC(=O)[C@H](O)[C@@H](OCc1cnnn1[C@@H](CO)C(=O)OC)C(=O)OCC
IC50 [1]: 14 µM | IC50 [2]: 110 µM

Cc1ccc(S(=O)(=O)n2cc(C(=O)C(=O)N[C@H](C(=O)NCC(=O)O)c3c[nH]c4ccccc34)c3ccccc32)cc1
IC50 [1]: 0.08 µM | IC50 [2]: 12.9 µM

CCOC(=O)Cn1nncc1CO[C@@H](C(=O)OCC)[C@@H](O)C(=O)OCC
IC50 [1]: 6 µM | IC50 [2]: 95 µM

CCOC(=O)Cn1nncc1COc1ccc2ccccc2c1-c1c(OCc2cnnn2CC(=O)OCC)ccc2ccccc12
IC50 [1]: 11 µM | IC50 [2]: 70 µM

COC(=O)[C@H](Cc1ccccc1)n1nncc1COc1ccc2ccccc2c1-c1c(OCc2cnnn2[C@@H](Cc2ccccc2)C(=O)OC)ccc2ccccc12
IC50 [1]: 3 µM | IC50 [2]: 150 µM

CCOC(=O)Cn1nncc1CO[C@@H](C(=O)OCC)[C@@H](OCc1cnnn1CC(=O)OCC)C(=O)OCC
IC50 [1]: 0.3 µM | IC50 [2]: 60 µM | Activity (Mus musculus [3]; time 60.0 min): Active

CCOC(=O)[C@H](O)[C@@H](OCc1cnnn1[C@@H](Cc1ccccc1)C(=O)OC)C(=O)OCC
IC50 [1]: 8 µM | IC50 [2]: 55 µM

CC(c1cc2ccccc2s1)N(O)C(N)=O (configuration not stated) [ZILEUTON]
IC50 [1]: 0.3 µM

CCOC(=O)[C@H](OCc1cnnn1[C@@H](CO)C(=O)OC)[C@@H](OCc1cnnn1[C@@H](CO)C(=O)OC)C(=O)OCC
IC50 [1]: 1.3 µM | IC50 [2]: 54 µM | Activity (Mus musculus [3]; time 60.0 min): Active

COC(=O)[C@H](CO)n1nncc1COc1ccc2ccccc2c1-c1c(OCc2cnnn2[C@@H](CO)C(=O)OC)ccc2ccccc12
IC50 [1]: 6 µM | IC50 [2]: 86 µM

Cc1ccc(-c2cc(C(F)(F)F)nn2-c2ccc(S(N)(=O)=O)cc2)cc1 [CELECOXIB]
Activity (Mus musculus [3]; time 60 min, 1 h): 62% | Activity (Mus musculus [4]): 33%

CCOC(=O)[C@H](O)[C@@H](OCc1cnnn1[C@@H](Cc1ccc(O)cc1)C(=O)OC)C(=O)OCC
IC50 [1]: 12 µM | IC50 [2]: 80 µM

CCOC(=O)[C@H](OCc1cnnn1[C@@H](Cc1c[nH]c2ccccc12)C(=O)OC)[C@@H](OCc1cnnn1[C@@H](Cc1c[nH]c2ccccc12)C(=O)OC)C(=O)OCC
IC50 [1]: 0.45 µM | IC50 [2]: > 10 µM | Activity (Mus musculus [3]; time 60.0 min): inactive

COC(=O)[C@H](Cc1c[nH]c2ccccc12)n1nncc1COc1ccc2ccccc2c1-c1c(OCc2cnnn2[C@@H](Cc2c[nH]c3ccccc23)C(=O)OC)ccc2ccccc12
IC50 [1]: 1 µM | IC50 [2]: 90 µM

CCOC(=O)[C@H](OCc1cnnn1[C@H](Cc1ccc(O)cc1)C(=O)OC)[C@@H](OCc1cnnn1[C@@H](Cc1ccc(O)cc1)C(=O)OC)C(=O)OCC
IC50 [1]: 0.14 µM | IC50 [2]: > 10 µM

CCOC(=O)[C@H](OCc1cnnn1[C@@H](Cc1ccc(O)cc1)C(=O)OC)[C@@H](OCc1cnnn1[C@@H](Cc1ccc(O)cc1)C(=O)OC)C(=O)OCC
IC50 [1]: 0.15 µM | IC50 [2]: > 10 µM | Activity (Mus musculus [3]; time 60.0 min): inactive

CC1(C)Cc2c(-c3ccccc3)c(-c3ccc(Cl)cc3)c(CC(=O)O)n2C1 [LICOFELONE]
IC50 [1]: 0.18 µM | IC50 [2]: 0.21 µM

COC(=O)[C@H](Cc1ccc(O)cc1)n1nncc1COc1ccc2ccccc2c1-c1c(OCc2cnnn2[C@@H](Cc2ccc(O)cc2)C(=O)OC)ccc2ccccc12
IC50 [1]: 0.6 µM | IC50 [2]: > 10 µM | Activity (Mus musculus [3]; time 60.0 min): inactive

COc1ccc2c(c1)c(CC(=O)O)c(C)n2C(=O)c1ccc(Cl)cc1 [INDOMETHACIN]
Activity [5]: 0.9 ng/mL | Activity (Mus musculus [6]): 55% | Activity (Mus musculus [7]): 30%

O=C(O)[C@H](OCc1cnnn1[C@@H](Cc1ccccc1)C(=O)O)[C@@H](OCc1cnnn1[C@@H](Cc1ccccc1)C(=O)O)C(=O)O
IC50 [1]: 0.5 µM | Activity (Mus musculus [3]; time 60.0 min): inactive

COc1ccc(-n2nc(CCC(=O)N(C)O)cc2-c2ccc(Cl)cc2)cc1 [TEPOXALIN]
IC50 [1]: 0.15 µM

From ChEMBL document CHEMBL5032505, “Design, Synthesis, and Activity Evaluation of Stereoconfigured Tartarate Derivatives as Potential Anti-inflammatory Agents In Vitro and In Vivo” (J Med Chem, 2021)
